Results: ChEMBL document CHEMBL4184143 (J Med Chem, 2017)
pIC50, pKd, pKi: −log10 of the molar value. The source made the active and inactive calls. The calls are words filed in the database; no cut-off is given here.

Experiments:
[1] = Half life in CD1 mouse liver microsomes at 1 uM by LC/MS method; type: ADME, microsome
[2] = Half life in Sprague-Dawley rat at 25 mg/kg, po by LC/MS method; type: ADME, organism-based; conditions: in vivo
Outline: (§1)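 Sprague Dawley rats were dosed iv at 5 mg/kg or orally at 25 mg/kg, with compound dissolved in 20% (v/v) PCP/70% (v/v) PBS vehicle. Blood was drawn by catheter at 0, 5, 15, 30 min and 1, 2, 4, 6, 8, 24 h and spun to plasma, which was stored at −80 °C. Plasma drug was quantified by a validated LC–MS/MS method, and parameters were derived noncompartmentally.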

[3] = molecular target: Nucleosome-remodeling factor subunit BPTF (Homo sapiens, UniProt Q12830); test: Binding affinity to human partial length FALZ (S2791 to H2911 residues) expressed in bacterial expression system by BROMOscan assay
[4] = AUC (0 to t) in Sprague-Dawley rat at 5 mg/kg, iv by LC/MS method; type: ADME, organism-based; conditions: in vivo; outline: as §1
[5] = AUC (0 to t) in SCID mouse at 25 mg/kg, po by LC/MS method; type: ADME, organism-based; conditions: in vivo
Outline: (§2)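 Mouse plasma samples were stored at −80 °C. Drug levels were quantified by a validated LC–MS/MS method, and pharmacokinetic parameters were calculated by noncompartmental analysis.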

[6] = molecular target: Bromodomain-containing protein 8 (Homo sapiens, UniProt Q9H0E9); test: Binding affinity to human partial length BRD8 bromodomain 2 (D1095 to F1235 residues) expressed in mammalian expression system by BROMOscan assay
Protein polybromo-1 [7] = molecular target: T1, Protein polybromo-1 (Homo sapiens, UniProt Q86U86); test: Binding affinity to human partial length PBRM1 bromodomain 2 (S178 to E291 residues) expressed in bacterial expression system by BROMOscan assay
[8] = molecular target: Histone acetyltransferase p300 (Homo sapiens, UniProt Q09472); test: Binding affinity to human partial length EP300 (A1040 to G1161 residues) expressed in bacterial expression system by BROMOscan assay
[9] = molecular target: T2, Bromodomain-containing protein 4 (Homo sapiens, UniProt O60885); test: Binding affinity to recombinant human BRD4 bromodomain 1 (44 to 168 residues) by BROMOscan assay
[10] = molecular target: Bromodomain-containing protein 2 (Homo sapiens, UniProt P25440); test: Binding affinity to human partial length BRD2 bromodomain 1/2 isoform 1 (K71 to D455 residues) by BROMOscan assay
[11] = molecular target: Transcription intermediary factor 1-alpha (Homo sapiens, UniProt O15164); test: Binding affinity to human partial length TRIM24 expressed in bacterial expression system by BROMOscan assay
[12] = molecular target: Bromodomain adjacent to zinc finger domain protein 2A (Homo sapiens, UniProt Q9UIF9); test: Binding affinity to human partial length BAZ2A (M1792 to L1905 residues) expressed in bacterial expression system by BROMOscan assay
MDA-MB-231 = test: Antitumor activity against human MDA-MB-231 cells xenografted in SCID mouse assessed as tumor growth inhibition at 40 mg/kg, po qd measured 2 to 3 times weekly during treatment and weekly post dose; type: functional, organism-based
Outline: (§3)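 At ~100 mm3, mice were randomized to treatment or vehicle control. Tumors were measured by electronic calipers. Animals were checked daily for signs of toxicity and weighed 2–3 times weekly on treatment, then at least weekly afterwards.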

[13] = molecular target: Bromodomain and WD repeat-containing protein 1 (Homo sapiens, UniProt Q9NSI6); test: Binding affinity to human partial length WDR9 bromodomain 2 (A1310 to E1430 residues) expressed in bacterial expression system by BROMOscan assay
[14] = molecular target: SWI/SNF-related matrix-associated actin-dependent regulator of chromatin subfamily A member 2 (Homo sapiens, UniProt P51531); test: Binding affinity to human partial length SMARCA2 (S1377 to Q1486 residues) expressed in bacterial expression system by BROMOscan assay
[15] = AUC (0 to t) in SCID mouse at 5 mg/kg, iv by LC/MS method; type: ADME, organism-based; conditions: in vivo; outline: as §2
[16] = Cmax in Sprague-Dawley rat at 25 mg/kg, po by LC/MS method; type: ADME, organism-based; parameters: dose 25 mg/kg, route oral; conditions: in vivo; outline: as §1
Mus musculus [17] = test: Clearance in SCID mouse at 5 mg/kg, iv by LC/MS method; type: ADME, organism-based; conditions: in vivo
[18] = molecular target: Bromodomain-containing protein 3 (Homo sapiens, UniProt Q15059); test: Binding affinity to human partial length BRD3 bromodomain 1 (P24 to E144 residues) expressed in bacterial expression system by BROMOscan assay
[19] = molecular target: Bromodomain and PHD finger-containing protein 3 (Homo sapiens, UniProt Q9ULD4); test: Binding affinity to human partial length BRPF3 (E588 to G701 residues) expressed in bacterial expression system by BROMOscan assay
[20] = molecular target: T2, Bromodomain-containing protein 4; test: Binding affinity to human partial length BRD4 bromodomain 1/2 long isoform (N44 to E460 residues) expressed in bacterial expression system by BROMOscan assay
Protein polybromo-1 [21] = molecular target: T1, Protein polybromo-1; test: Binding affinity to human partial length PBRM1 bromodomain 5 (S645 to D766 residues) expressed in bacterial expression system by BROMOscan assay
[22] = molecular target: Histone acetyltransferase KAT2B (Homo sapiens, UniProt Q92831); test: Binding affinity to human partial length PCAF (G715 to D831 residues) expressed in bacterial expression system by BROMOscan assay
[23] = Cmax in SCID mouse at 25 mg/kg, po by LC/MS method; type: ADME, organism-based; parameters: dose 25 mg/kg, route oral; conditions: in vivo
[24] = molecular target: T2, Bromodomain-containing protein 4; test: Inhibition of FAM-labeled ZBA248 binding to recombinant human N-terminal His6-tagged BRD4 bromodomain 2 (333 to 460 residues) expressed in Rosetta2 DE3 cells after 30 mins by Flourescence polarization assay; type: biochemical
SUM-159-PT = test: Cytotoxicity against human SUM159PT cells assessed as cell growth inhibition after 4 days by WST-8 assay; type: functional, cell-based; conditions: 96 h
Outline: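 Breast cancer cells were seeded at 3,000 cells/well, treated with serially diluted compound in medium and cultured for 4 days. Growth was read by WST-8 (10% v/v final, 1–3 h) at 450 nm. Readings were normalized to DMSO-treated cells, and IC50 was obtained by nonlinear regression.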

[25] = Half life in Sprague-Dawley rat at 5 mg/kg, iv by LC/MS method; type: ADME, organism-based; conditions: in vivo
[26] = molecular target: Transcription initiation factor TFIID subunit 1 (Homo sapiens, UniProt P21675); test: Binding affinity to human partial length TAF1 bromodomain 2 (D1521 to D1656 residues) expressed in bacterial expression system by BROMOscan assay
Mus musculus [27] = test: Toxicity in SCID mouse implanted with human MV-411 cells assessed as weight loss at 50 mg/kg, po qd measured 2 to 3 times weekly during treatment and weekly post dose; type: organism-based; conditions: in vivo; outline: as §3
[28] = Half life in Sprague-Dawley rat liver microsomes at 1 uM by LC/MS method; type: ADME, microsome
[29] = Aqueous solubility of the compound in 5% DMSO/10% cremophor/85% saline; type: physicochemical; conditions: buffer
Mus musculus [30] = test: Toxicity in SCID mouse implanted with human MV4-11 cells at 50 mg/kg, po qd measured 2 to 3 times weekly during treatment and once weekly post dose; type: organism-based; conditions: in vivo; outline: as §3

T1 sequence (Q86U86 whole entry, the tested form may be a part): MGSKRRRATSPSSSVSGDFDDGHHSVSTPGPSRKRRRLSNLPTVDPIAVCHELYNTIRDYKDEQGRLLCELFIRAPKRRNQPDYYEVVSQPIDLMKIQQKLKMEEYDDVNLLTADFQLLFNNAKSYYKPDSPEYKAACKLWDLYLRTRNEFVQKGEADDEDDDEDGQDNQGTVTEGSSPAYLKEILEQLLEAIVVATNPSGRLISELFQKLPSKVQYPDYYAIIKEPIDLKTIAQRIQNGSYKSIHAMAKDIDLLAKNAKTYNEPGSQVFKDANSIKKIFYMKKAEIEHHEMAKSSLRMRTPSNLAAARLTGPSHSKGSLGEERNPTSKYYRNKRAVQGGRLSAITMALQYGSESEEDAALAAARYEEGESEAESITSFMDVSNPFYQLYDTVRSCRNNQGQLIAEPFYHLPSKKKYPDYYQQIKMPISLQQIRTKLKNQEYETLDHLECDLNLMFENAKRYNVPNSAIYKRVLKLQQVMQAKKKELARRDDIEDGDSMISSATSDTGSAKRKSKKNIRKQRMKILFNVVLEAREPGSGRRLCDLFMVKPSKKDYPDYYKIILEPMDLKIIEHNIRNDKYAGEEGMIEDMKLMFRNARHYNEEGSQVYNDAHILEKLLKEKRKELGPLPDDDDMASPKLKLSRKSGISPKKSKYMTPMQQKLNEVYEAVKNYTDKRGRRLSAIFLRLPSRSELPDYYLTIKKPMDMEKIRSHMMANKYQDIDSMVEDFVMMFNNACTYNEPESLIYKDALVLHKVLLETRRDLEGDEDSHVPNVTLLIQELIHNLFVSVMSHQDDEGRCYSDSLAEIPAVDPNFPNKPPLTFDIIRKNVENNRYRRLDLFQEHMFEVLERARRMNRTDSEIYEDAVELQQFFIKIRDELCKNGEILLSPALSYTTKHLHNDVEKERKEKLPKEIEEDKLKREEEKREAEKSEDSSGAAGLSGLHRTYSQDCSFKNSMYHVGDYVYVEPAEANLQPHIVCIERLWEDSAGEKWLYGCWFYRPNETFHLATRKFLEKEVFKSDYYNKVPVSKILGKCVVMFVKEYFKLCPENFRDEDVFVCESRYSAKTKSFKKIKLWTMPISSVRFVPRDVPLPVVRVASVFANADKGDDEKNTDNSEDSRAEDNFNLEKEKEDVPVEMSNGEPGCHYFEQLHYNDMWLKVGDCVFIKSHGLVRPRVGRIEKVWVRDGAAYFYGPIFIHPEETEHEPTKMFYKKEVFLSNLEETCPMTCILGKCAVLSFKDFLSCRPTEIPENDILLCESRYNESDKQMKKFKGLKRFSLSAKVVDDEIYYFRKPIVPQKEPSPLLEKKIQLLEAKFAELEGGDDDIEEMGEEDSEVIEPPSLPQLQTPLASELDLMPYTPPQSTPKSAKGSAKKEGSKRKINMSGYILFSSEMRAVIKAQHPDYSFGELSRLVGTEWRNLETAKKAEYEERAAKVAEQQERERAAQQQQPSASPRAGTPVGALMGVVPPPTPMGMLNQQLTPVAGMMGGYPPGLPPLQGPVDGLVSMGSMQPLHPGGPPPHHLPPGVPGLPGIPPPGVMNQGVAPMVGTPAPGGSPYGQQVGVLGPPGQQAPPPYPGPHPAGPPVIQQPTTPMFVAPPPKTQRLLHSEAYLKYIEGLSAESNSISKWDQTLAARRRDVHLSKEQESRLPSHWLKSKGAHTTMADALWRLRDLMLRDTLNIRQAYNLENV
Histone acetyltransferase KAT2B, sequence (Q92831 whole entry, the tested form may be a part): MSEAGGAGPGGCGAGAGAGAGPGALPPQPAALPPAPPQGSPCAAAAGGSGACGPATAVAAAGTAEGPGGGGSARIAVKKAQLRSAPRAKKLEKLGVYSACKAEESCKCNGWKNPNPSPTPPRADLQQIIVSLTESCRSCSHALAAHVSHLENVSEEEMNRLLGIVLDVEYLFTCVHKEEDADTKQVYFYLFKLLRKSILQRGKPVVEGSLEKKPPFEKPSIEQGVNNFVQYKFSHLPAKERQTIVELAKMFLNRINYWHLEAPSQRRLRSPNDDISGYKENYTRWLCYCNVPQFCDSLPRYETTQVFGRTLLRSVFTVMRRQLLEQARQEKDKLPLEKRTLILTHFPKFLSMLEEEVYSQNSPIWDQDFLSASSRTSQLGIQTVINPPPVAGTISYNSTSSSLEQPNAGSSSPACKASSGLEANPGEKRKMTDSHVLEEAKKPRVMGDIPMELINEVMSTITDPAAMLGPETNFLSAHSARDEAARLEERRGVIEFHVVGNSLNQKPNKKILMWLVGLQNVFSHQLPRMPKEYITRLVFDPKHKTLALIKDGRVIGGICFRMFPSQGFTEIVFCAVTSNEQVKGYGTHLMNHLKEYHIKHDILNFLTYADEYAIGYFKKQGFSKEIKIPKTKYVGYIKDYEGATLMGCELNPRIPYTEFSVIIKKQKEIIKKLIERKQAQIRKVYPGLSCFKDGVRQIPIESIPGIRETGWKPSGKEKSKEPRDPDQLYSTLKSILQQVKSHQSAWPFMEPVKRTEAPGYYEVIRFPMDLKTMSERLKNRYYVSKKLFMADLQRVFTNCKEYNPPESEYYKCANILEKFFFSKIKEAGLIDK
Bromodomain-containing protein 3, sequence (Q15059 whole entry, the tested form may be a part): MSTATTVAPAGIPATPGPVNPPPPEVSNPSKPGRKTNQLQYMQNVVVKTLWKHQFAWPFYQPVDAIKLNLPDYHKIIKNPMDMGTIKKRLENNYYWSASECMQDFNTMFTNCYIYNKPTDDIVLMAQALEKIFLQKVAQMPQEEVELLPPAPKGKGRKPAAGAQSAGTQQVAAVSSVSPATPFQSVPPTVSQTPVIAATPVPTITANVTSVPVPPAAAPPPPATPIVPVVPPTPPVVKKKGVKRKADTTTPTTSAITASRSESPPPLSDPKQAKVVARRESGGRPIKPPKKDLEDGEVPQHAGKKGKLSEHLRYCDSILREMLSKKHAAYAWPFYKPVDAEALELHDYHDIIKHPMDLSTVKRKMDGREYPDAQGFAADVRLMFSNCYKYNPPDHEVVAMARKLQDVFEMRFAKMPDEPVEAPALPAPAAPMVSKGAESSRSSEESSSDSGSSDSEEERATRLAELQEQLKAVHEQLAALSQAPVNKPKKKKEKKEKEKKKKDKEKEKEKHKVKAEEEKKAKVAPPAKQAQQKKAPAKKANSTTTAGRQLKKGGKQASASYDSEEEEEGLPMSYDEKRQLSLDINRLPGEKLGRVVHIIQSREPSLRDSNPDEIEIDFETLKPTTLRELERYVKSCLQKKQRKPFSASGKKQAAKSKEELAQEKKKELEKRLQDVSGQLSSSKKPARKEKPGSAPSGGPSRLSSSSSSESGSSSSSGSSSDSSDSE
SWI/SNF-related matrix-associated actin-dependent regulator of chromatin subfamily A member 2, sequence (P51531 whole entry, the tested form may be a part): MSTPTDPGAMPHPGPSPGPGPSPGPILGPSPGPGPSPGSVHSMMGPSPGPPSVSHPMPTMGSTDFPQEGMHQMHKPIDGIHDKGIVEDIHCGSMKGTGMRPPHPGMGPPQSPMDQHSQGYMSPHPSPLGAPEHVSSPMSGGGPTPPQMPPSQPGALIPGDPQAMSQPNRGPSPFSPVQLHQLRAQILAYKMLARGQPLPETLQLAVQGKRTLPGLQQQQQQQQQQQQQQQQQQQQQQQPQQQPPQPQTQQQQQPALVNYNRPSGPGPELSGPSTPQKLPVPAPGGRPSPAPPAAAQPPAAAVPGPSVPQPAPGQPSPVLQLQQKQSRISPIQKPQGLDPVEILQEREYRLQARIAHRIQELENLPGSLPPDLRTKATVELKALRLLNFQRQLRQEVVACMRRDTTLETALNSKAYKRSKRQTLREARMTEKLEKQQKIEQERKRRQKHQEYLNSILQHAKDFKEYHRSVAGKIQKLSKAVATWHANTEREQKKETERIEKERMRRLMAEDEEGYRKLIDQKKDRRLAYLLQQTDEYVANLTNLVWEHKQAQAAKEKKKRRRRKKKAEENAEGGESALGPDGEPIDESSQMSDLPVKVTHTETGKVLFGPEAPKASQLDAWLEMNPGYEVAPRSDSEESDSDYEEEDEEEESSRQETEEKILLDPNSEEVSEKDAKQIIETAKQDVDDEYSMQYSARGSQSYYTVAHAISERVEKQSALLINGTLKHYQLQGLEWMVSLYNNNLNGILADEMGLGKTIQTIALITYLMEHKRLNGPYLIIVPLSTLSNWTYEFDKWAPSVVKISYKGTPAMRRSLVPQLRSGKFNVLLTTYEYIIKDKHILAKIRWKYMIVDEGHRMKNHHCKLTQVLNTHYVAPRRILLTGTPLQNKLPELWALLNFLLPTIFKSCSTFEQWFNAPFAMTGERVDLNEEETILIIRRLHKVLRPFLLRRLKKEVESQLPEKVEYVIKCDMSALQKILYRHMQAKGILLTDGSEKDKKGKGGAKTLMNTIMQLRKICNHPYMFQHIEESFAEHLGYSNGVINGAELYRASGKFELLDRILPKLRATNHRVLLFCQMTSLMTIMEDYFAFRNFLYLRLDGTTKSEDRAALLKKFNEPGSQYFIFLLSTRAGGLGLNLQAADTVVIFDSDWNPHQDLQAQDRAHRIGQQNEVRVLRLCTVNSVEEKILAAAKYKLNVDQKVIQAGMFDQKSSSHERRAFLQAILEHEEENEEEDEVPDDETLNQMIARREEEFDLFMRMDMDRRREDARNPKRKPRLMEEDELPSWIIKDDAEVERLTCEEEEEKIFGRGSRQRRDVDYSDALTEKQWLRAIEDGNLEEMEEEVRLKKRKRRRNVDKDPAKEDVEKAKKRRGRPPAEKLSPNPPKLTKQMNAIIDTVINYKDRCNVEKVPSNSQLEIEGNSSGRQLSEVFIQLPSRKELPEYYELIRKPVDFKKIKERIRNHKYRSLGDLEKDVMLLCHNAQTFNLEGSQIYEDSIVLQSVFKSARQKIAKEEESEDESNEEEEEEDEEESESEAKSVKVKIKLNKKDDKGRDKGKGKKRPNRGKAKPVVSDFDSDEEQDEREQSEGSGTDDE

Structure (SMILES): COc1cc2c(cc1-c1c(C)noc1C)[nH]c1nc(C)nc(-c3ccnc4ccccc34)c12
- t1/2 [1]: > 1 h
- half-life [2]: 2.9 h
- pKd [3]: < 5.40
- AUC(0-t) [4]: 6340 ng·h/mL
- AUC(0-t) [5]: 9140 ng·h/mL
- pKd [6]: < 5.40
- pKd (Protein polybromo-1 [7]): < 5.40
- pKd [8]: 6.26
- pKd [9]: 8.08
- pKd [10]: 8.96
- pKd [11]: < 5.40
- pKd [12]: < 5.40
- TGI (MDA-MB-231): Active
- pKd [13]: < 5.40
- pKd [14]: < 5.40
- AUC(0-t) [15]: 3690 ng·h/mL
- Cmax [16]: 7330 ng/mL
- CL (Mus musculus [17]): 22.7 mL/min/kg
- pKd [18]: 8.70
- pKd [19]: < 5.40
- pKd [20]: 8.74
- pKd (Protein polybromo-1 [21]): < 5.40
- pKd [22]: < 5.40
- Cmax [23]: 983 ng/mL
- pIC50 [24]: 8.14
- pKi [24]: 8.85
- pIC50 (SUM-159-PT): < 5.70
- half-life [25]: 2.4 h
- pKd [26]: < 5.40
- Activity (Mus musculus [27]): Non-Toxic
- t1/2 [28]: > 1 h
- solubility [29]: Soluble
- Activity (Mus musculus [30]): Non-Toxic
